Source: ChEMBL document CHEMBL1124896, “Synthesis and antitumor activity of novel 4-demethoxyanthracyclines” (1990)

Tests used:
Format in all cases: functional, Mus musculus
Details in all cases: route intraperitoneal
L1210 (1565) [1] = assay: Antitumor activity against L-1210 leukemia cell line in BDF1 mice after injecting 0.125 mg/kg ip dose
Method in brief: (§1)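 Female BDF1 mice received 10⁵ viable L-1210 ascites cells ip. Aqueous test compound was given ip starting the same day, daily five times a week for 4 weeks or until death, with five mice per dose. Read-out was T/C, the mean survival time of treated mice over untreated controls. Mice alive at 4 weeks were counted as long-term survivors.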

P388 [2] = assay: Antitumor activity against P-388 leukemia cell line in BDF1 mice after injecting 0.38 mg/kg ip dose
P388 [3] = assay: Antitumor activity against P-388 leukemia cell line in BDF1 mice after injecting 4 mg/kg ip dose
L1210 (1565) [4] = assay: Antitumor activity against L-1210 leukemia cell line in BDF1 mice after injecting 0.5 mg/kg ip dose; method in brief: as §1
L1210 (1565) [5] = assay: Antitumor activity against L-1210 leukemia cell line in BDF1 mice after injecting 2 mg/kg ip dose; method in brief: as §1
L1210 (1565) [6] = assay: Antitumor activity against L-1210 leukemia cell line in BDF1 mice after injecting 0.1 mg/kg ip dose; method in brief: as §1
P388 [7] = assay: Antitumor activity against P-388 leukemia cell line in BDF1 mice after injecting 6.25 mg/kg ip dose
P388 [8] = assay: Antitumor activity against P-388 leukemia cell line in BDF1 mice after injecting 2.4 mg/kg ip dose
L1210 (1565) [9] = assay: Antitumor activity against L-1210 leukemia cell line in BDF1 mice after injecting 0.05 mg/kg ip dose; method in brief: as §1
P388 [10] = assay: Antitumor activity against P-388 leukemia cell line in BDF1 mice after injecting 3.0 mg/kg ip dose
L1210 (1565) [11] = assay: Antitumor activity against L-1210 leukemia cell line in BDF1 mice after injecting 0.25 mg/kg ip dose; method in brief: as §1
L1210 (1565) [12] = assay: Antitumor activity against L-1210 leukemia cell line in BDF1 mice after injecting 8 mg/kg ip dose; method in brief: as §1
L1210 (1565) [13] = assay: Antitumor activity against L-1210 leukemia cell line in BDF1 mice after injecting 16 mg/kg ip dose; method in brief: as §1
L1210 (1565) [14] = assay: Antitumor activity against L-1210 leukemia cell line in BDF1 mice after injecting 4 mg/kg ip dose; method in brief: as §1
P388 [15] = assay: Antitumor activity against P-388 leukemia cell line in BDF1 mice after injecting 8.0 mg/kg ip dose
L1210 (1565) [16] = assay: Antitumor activity against L-1210 leukemia cell line in BDF1 mice after injecting 2.0 mg/kg ip dose; method in brief: as §1

C[C@@H]1OC(O[C@H]2C[C@](O)(CO)Cc3c(O)c4c(c(O)c32)C(=O)c2ccccc2C4=O)C[C@H](N)[C@H]1O.Cl (stereo not given in full)
T/C (L1210 (1565) [1]): 340%
T/C (P388 [2]): 174%

CC[C@@]1(O)Cc2c(O)c3c(c(O)c2[C@@H](O[C@H]2C[C@H](N)[C@@H](O)[C@H](C)O2)C1)C(=O)c1ccccc1C3=O.Cl
T/C (P388 [3]): 184%
T/C (L1210 (1565) [4]): 460%

C[C@@H]1O[C@@H](O[C@H]2C[C@@](C)(O)Cc3c(O)c4c(c(O)c32)C(=O)c2ccccc2C4=O)C[C@@H](N)[C@H]1O.Cl
T/C (L1210 (1565) [5]): 470%

CC(=O)[C@]1(O)Cc2c(O)c3c(c(O)c2[C@@H](O[C@H]2C[C@@H](N)[C@@H](O)[C@H](C)O2)C1)C(=O)c1ccccc1C3=O.Cl
T/C (L1210 (1565) [4]): 240%

C[C@@H]1OC(O[C@H]2C[C@](O)(CO)Cc3c(O)c4c(c(O)c32)C(=O)c2ccccc2C4=O)C[C@H](N)[C@@H]1O.Cl (stereo not given in full)
T/C (L1210 (1565) [6]): 230%

C[C@@H]1O[C@@H](O[C@H]2C[C@](O)([C@@H](C)O)Cc3c(O)c4c(c(O)c32)C(=O)c2ccccc2C4=O)C[C@@H](N)[C@@H]1O.Cl
T/C (L1210 (1565) [1]): 250%

C[C@@H]1O[C@@H](O[C@H]2C[C@@](C)(O)Cc3c(O)c4c(c(O)c32)C(=O)c2ccccc2C4=O)C[C@@H](N)[C@@H]1O.Cl
T/C (P388 [7]): 192%
T/C (L1210 (1565) [4]): 400%

CC(=O)[C@]1(O)Cc2c(O)c3c(c(O)c2[C@@H](O[C@H]2C[C@@H](N)[C@H](O)[C@H](C)O2)C1)C(=O)c1ccccc1C3=O.Cl
T/C (P388 [8]): 174%
T/C (L1210 (1565) [9]): 230%

CC[C@@]1(O)Cc2c(O)c3c(c(O)c2[C@@H](O[C@H]2C[C@H](N)[C@H](O)[C@H](C)O2)C1)C(=O)c1ccccc1C3=O.Cl
T/C (P388 [10]): 155%
T/C (L1210 (1565) [4]): 420%

CC1OC(O[C@H]2C[C@](O)(CCO)Cc3c(O)c4c(c(O)c32)C(=O)c2ccccc2C4=O)CC(N)C1O.Cl (stereo not given in full)
T/C (L1210 (1565) [11]): 450%

CC1OC(O[C@H]2C[C@](O)(C(=O)NOCc3ccccc3)Cc3c(O)c4c(c(O)c32)C(=O)c2ccccc2C4=O)CC(N)C1O.Cl (stereo not given in full)
T/C (L1210 (1565) [12]): 100%

COC1C(N)CC(O[C@H]2C[C@](O)(C(C)=O)Cc3c(O)c4c(c(O)c32)C(=O)c2ccccc2C4=O)OC1C.Cl (stereo not given in full)
T/C (L1210 (1565) [11]): 230%

CC1OC(O[C@H]2C[C@](O)(C(=O)N(C)c3ccccc3)Cc3c(O)c4c(c(O)c32)C(=O)c2ccccc2C4=O)CC(N)C1O.Cl (stereo not given in full)
T/C (L1210 (1565) [13]): 120%

COC1C(N)CC(O[C@H]2C[C@](O)(CO)Cc3c(O)c4c(c(O)c32)C(=O)c2ccccc2C4=O)OC1C.Cl (stereo not given in full)
T/C (L1210 (1565) [1]): 350%

CC1OC(O[C@H]2C[C@](O)(C(=O)Nc3ccccc3)Cc3c(O)c4c(c(O)c32)C(=O)c2ccccc2C4=O)CC(N)C1O.Cl (stereo not given in full)
T/C (L1210 (1565) [13]): 120%

CC1CC(N)CC(O[C@H]2C[C@](O)(CO)Cc3c(O)c4c(c(O)c32)C(=O)c2ccccc2C4=O)O1.Cl (stereo not given in full)
T/C (L1210 (1565) [1]): 280%

CC1OC(O[C@H]2C[C@](O)(C(=O)NCc3ccccc3)Cc3c(O)c4c(c(O)c32)C(=O)c2ccccc2C4=O)CC(N)C1O.Cl (stereo not given in full)
T/C (L1210 (1565) [14]): 130%

CCCNC(=O)[C@]1(O)Cc2c(O)c3c(c(O)c2[C@@H](OC2CC(N)C(O)C(C)O2)C1)C(=O)c1ccccc1C3=O.Cl (stereo not given in full)
T/C (L1210 (1565) [5]): 120%

C[C@@H]1O[C@@H](O[C@H]2C[C@](O)([C@H](C)O)Cc3c(O)c4c(c(O)c32)C(=O)c2ccccc2C4=O)C[C@@H](N)[C@@H]1O.Cl (stereo in doubt; 25)
T/C (L1210 (1565) [1]; 0.125 mg/kg): 220%

C[C@@H]1O[C@@H](O[C@H]2C[C@](O)([C@H](C)O)Cc3c(O)c4c(c(O)c32)C(=O)c2ccccc2C4=O)C[C@@H](N)[C@@H]1O.Cl (stereo in doubt; 35)
T/C (L1210 (1565) [1]; 0.125 mg/kg): 270%

C[C@@H]1O[C@@H](O[C@H]2C[C@](O)([C@H](C)O)Cc3c(O)c4c(c(O)c32)C(=O)c2ccccc2C4=O)C[C@@H](N)[C@@H]1O.Cl (stereo in doubt; 36)
T/C (L1210 (1565) [1]; 0.125 mg/kg): 360%

COc1cccc2c1C(=O)c1c(O)c3c(c(O)c1C2=O)C[C@@](O)(C(C)=O)C[C@@H]3O[C@H]1C[C@H](N)[C@H](O)[C@H](C)O1 [DAUNORUBICIN]
T/C (P388 [15]): 143%
T/C (L1210 (1565) [4]): 290%

COc1cccc2c1C(=O)c1c(O)c3c(c(O)c1C2=O)C[C@@](O)(C(=O)CO)C[C@@H]3O[C@H]1C[C@H](N)[C@H](O)[C@H](C)O1 [DOXORUBICIN]
T/C (P388 [15]): 174%
T/C (L1210 (1565) [16]): 330%
